For assay [1], the system named is Escherichia coli. Put plainly: Antimicrobial activity against Escherichia coli at 1 mg/ml by agar-well diffusion method. The class given is functional. The conditions noted are these: read-out: IZ. In short, it runs like this:
(§1)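 Agar-well diffusion on nutrient agar. The surface was swabbed with 2–8 h old inocula of about 10^4–10^6 CFU/mL. Wells were 6 mm across and at least 24 mm apart. Each well received sample at 1 mg/mL in DMSO. DMSO served as negative control and imipenem as positive control. Plates were incubated at 37 °C for 24 h, and the diameter of the complete-inhibition zone was measured in mm.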
Background: In agar diffusion tests the substance spreads into inoculated agar from a disc or well.

The subject of assay [2] is Shigella flexneri. The assay is described as follows: Antimicrobial activity against Shigella flexneri at 1 mg/ml by agar-well diffusion method. The conditions noted are these: read-out: IZ. The class given is functional. In short, it runs like this: as §1
In assay [3] the test system is Salmonella enterica. Put plainly: Antimicrobial activity against Salmonella typhi after 24 hrs by disk diffusion assay. The class given is functional, Salmonella enterica subsp. enterica serovar Typhi.
In assay [4] the test system is Fusarium solani. The assay is described as follows: Antimicrobial activity against Fusarium solani at 200 ug/ml after 7 days. The class given is functional. As to conditions: 168 h. The method in brief: (§2)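 Sabouraud dextrose agar was seeded with fungal spore suspension at 10^5 cfu/mL and poured into Petri plates. Discs soaked with compound at 200 µg/mL in DMSO were placed on the agar surface. Plates were incubated at 32 °C for seven days. Results were recorded as % inhibition, with miconazole and amphotericin B as reference drugs.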

The test system of assay [5] is Salmonella enterica. Put plainly: Antimicrobial activity against Salmonella typhi at 1 mg/ml by agar-well diffusion method. The class given is functional, Salmonella enterica subsp. enterica serovar Typhi. The conditions noted are these: read-out: IZ. The method in brief: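 Agar-well diffusion on nutrient agar. Plates were swabbed with 2–8 h old inoculum at about 10^4–10^6 CFU/mL, and 6 mm wells were cut at least 24 mm apart. Test sample 1 mg/mL in DMSO. DMSO served as negative control and imipenem as positive control. Plates were incubated at 37 °C for 24 h, and the diameter of complete-inhibition zones was measured (mm).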

The test system of the next assay is Staphylococcus aureus. Put plainly: Antimicrobial activity against Staphylococcus aureus at 1 mg/ml by agar-well diffusion method. The class given is functional. The conditions noted are these: read-out: IZ. The method in brief: as §1
In another assay the test system is Aspergillus flavus. Put plainly: Antimicrobial activity against Aspergillus flavus at 200 ug/ml after 7 days. The class given is functional. As to conditions: 168 h. In short, it runs like this: as §2
In assay [6] the test system is Nakaseomyces glabratus. The assay is described as follows: Antimicrobial activity against Candida glabrata at 200 ug/ml after 7 days. The class given is functional. As to conditions: 168 h. In short, it runs like this:
as §2

For assay [7], the system named is Candida albicans. Put plainly: Antimicrobial activity against Candida albicans at 200 ug/ml after 7 days. The class given is functional. As to conditions: 168 h. In short, it runs like this: as §2
The test system of a further assay is Pseudomonas aeruginosa. The assay is described as follows: Antimicrobial activity against Pseudomonas aeruginosa at 1 mg/ml by agar-well diffusion method. The class given is functional. The conditions noted are these: read-out: IZ. The method in brief: as §1
Assay [8] relates to Escherichia coli. Put plainly: Antimicrobial activity against Escherichia coli after 24 hrs by disk diffusion assay. The class given is functional. The method in brief: (§3)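 MIC by disc diffusion, using discs prepared with 10, 25, 50 and 100 µg/mL of compound.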
The test system of assay [9] is Bacillus subtilis. The assay is described as follows: Antimicrobial activity against Bacillus subtilis at 1 mg/ml by agar-well diffusion method. The class given is functional. The conditions noted are these: read-out: IZ. The method in brief: as §1
For a further assay, the system named is Trichophyton longifusum. The assay is described as follows: Antimicrobial activity against Trichophyton longifusum after 7 days. The class given is functional.
Assay [10] deals with Fusarium solani. Put plainly: Antimicrobial activity against Fusarium solani after 7 days. The class given is functional.
Assay [11] relates to Nakaseomyces glabratus. The assay is described as follows: Antimicrobial activity against Candida glabrata after 7 days. The class given is functional.
For the next assay, the system named is Microsporum canis. The assay is described as follows: Antimicrobial activity against Microsporum canis after 7 days. The class given is functional.
Assay [12] concerns Candida albicans. The assay is described as follows: Antimicrobial activity against Candida albicans after 7 days. The class given is functional.
Assay [13] has as its system Shigella flexneri. Put plainly: Antimicrobial activity against Shigella flexneri after 24 hrs by disk diffusion assay. The class given is functional. In short, it runs like this:
as §3

The test system of assay [14] is Bacillus subtilis. Put plainly: Antimicrobial activity against Bacillus subtilis after 24 hrs by disk diffusion assay. The class given is functional. The method in brief: as §3

This passage reports zone of inhibition, MIC and growth inhibition results from ChEMBL document CHEMBL1154837, “Identification of antibacterial and antifungal pharmacophore sites for potent bacteria and fungi inhibition: indolenyl sulfonamide derivatives” (Eur J Med Chem, 2010).

Values after ≈ are worked out from the molar mass of the structure shown.

For `Cc1cc(C)nc(NS(=O)(=O)c2ccc(/N=C/c3c[nH]c4ccccc34)cc2)n1`, the zone of inhibition at 1000 µg/mL with Escherichia coli [1] turned out to be 24 mm; in the assay with Shigella flexneri [2], 19 mm; in the assay on Salmonella enterica [5], 22 mm; in the assay on Staphylococcus aureus, 23 mm; with Pseudomonas aeruginosa, 20 mm; with Bacillus subtilis [9], 18 mm. Besides, the MIC in the assay on Salmonella enterica [3] came to 247 µM (≈ 100 µg/mL); in the assay on Escherichia coli [8] it was 123 µM (≈ 50 µg/mL). Besides, the growth inhibition at 200 µg/mL in the assay with Fusarium solani [4] came to 75%; in the assay with Aspergillus flavus, 55%; with Nakaseomyces glabratus [6] it was 28%; with Candida albicans [7] it was 60%.
As for `Clc1ccc(COC(Cn2ccnc2)c2ccc(Cl)cc2Cl)c(Cl)c1` (stereo not given) [MICONAZOLE], the MIC against Trichophyton longifusum is 168 µM (≈ 70 µg/mL); against Fusarium solani [10], 176 µM (≈ 73.3 µg/mL); in the assay with Nakaseomyces glabratus [11], 266 µM (≈ 111 µg/mL); in the assay on Microsporum canis it was 236 µM (≈ 98.4 µg/mL); in the assay with Candida albicans [12], 266 µM (≈ 111 µg/mL).
Consider `O=S(=O)(Nc1ncccn1)c1ccc(/N=C/c2c[nH]c3ccccc23)cc1`, for which the zone of inhibition at 1000 µg/mL in the assay with Escherichia coli [1] amounted to 19 mm; in the assay with Shigella flexneri [2], 18 mm; in the assay with Salmonella enterica [5] it was 17 mm; in the assay with Staphylococcus aureus, 19 mm; in the assay on Pseudomonas aeruginosa, 20 mm; with Bacillus subtilis [9], 19 mm. Further, the growth inhibition at 200 µg/mL was determined as 70% with Fusarium solani [4], 25% in the assay with Aspergillus flavus, 20% with Nakaseomyces glabratus [6] and 35% in the assay on Candida albicans [7].
As to `O=S(=O)(Nc1nccs1)c1ccc(/N=C/c2c[nH]c3ccccc23)cc1`, the zone of inhibition at 1000 µg/mL stood at 24 mm with Escherichia coli [1]; 23 mm in the assay with Shigella flexneri [2]; 23 mm with Salmonella enterica [5]; 23 mm with Staphylococcus aureus; 20 mm in the assay with Pseudomonas aeruginosa; 24 mm in the assay on Bacillus subtilis [9]. Further, the minimum inhibitory concentration (MIC) against Salmonella enterica [3] came out at 262 µM (≈ 100 µg/mL); in the assay on Shigella flexneri [13] it was 131 µM (≈ 50 µg/mL); against Escherichia coli [8], 262 µM (≈ 100 µg/mL). In addition, the growth inhibition at 200 µg/mL with Fusarium solani [4] was determined as 80%; with Aspergillus flavus, 30%; in the assay on Nakaseomyces glabratus [6], 60%; in the assay on Candida albicans [7], 40%.
For `C[C@@H](O)[C@H]1C(=O)N2C(C(=O)O)=C(SCCNC=N)C[C@H]12` [IMIPENEM ANHYDROUS], the zone of inhibition at 1000 µg/mL in the assay with Escherichia coli [1] was found to be 30 mm; in the assay on Shigella flexneri [2], 27 mm; in the assay with Salmonella enterica [5], 27 mm; in the assay on Staphylococcus aureus, 30 mm; in the assay on Pseudomonas aeruginosa, 26 mm; in the assay with Bacillus subtilis [9] it was 28 mm.
`NS(=O)(=O)c1ccc(/N=C/c2c[nH]c3ccccc23)cc1`: the zone of inhibition at 1000 µg/mL came out at 21 mm with Escherichia coli [1]; 18 mm with Shigella flexneri [2]; 20 mm with Salmonella enterica [5]; 18 mm in the assay on Staphylococcus aureus; 19 mm in the assay with Pseudomonas aeruginosa; 20 mm with Bacillus subtilis [9]. The growth inhibition at 200 µg/mL in the assay on Fusarium solani [4] came out at 43%; in the assay on Aspergillus flavus, 55%; with Nakaseomyces glabratus [6] it was 25%; with Candida albicans [7] it was 40%.
As for `Cc1cc(NS(=O)(=O)c2ccc(/N=C/c3c[nH]c4ccccc34)cc2)no1`, the zone of inhibition at 1000 µg/mL is 22 mm with Escherichia coli [1]; 20 mm in the assay with Shigella flexneri [2]; 19 mm in the assay with Salmonella enterica [5]; 19 mm in the assay on Staphylococcus aureus; 17 mm in the assay with Pseudomonas aeruginosa; 23 mm in the assay on Bacillus subtilis [9]. Also, the growth inhibition at 200 µg/mL was 45% in the assay on Fusarium solani [4], 45% with Aspergillus flavus, 40% in the assay with Nakaseomyces glabratus [6] and 25% in the assay with Candida albicans [7]. In addition, the MIC in the assay with Bacillus subtilis [14] was determined as 263 µM (≈ 100 µg/mL).
In the case of `N=C(N)NS(=O)(=O)c1ccc(/N=C/c2c[nH]c3ccccc23)cc1`, the zone of inhibition at 1000 µg/mL was determined as 23 mm in the assay with Escherichia coli [1]; 22 mm with Shigella flexneri [2]; 23 mm in the assay on Salmonella enterica [5]; 22 mm in the assay on Staphylococcus aureus; 18 mm in the assay on Pseudomonas aeruginosa; 23 mm in the assay with Bacillus subtilis [9]. Besides, the MIC with Salmonella enterica [3] is 293 µM (≈ 100 µg/mL); against Shigella flexneri [13] it was 146 µM (≈ 50 µg/mL); against Bacillus subtilis [14], 146 µM (≈ 50 µg/mL). In addition, the growth inhibition at 200 µg/mL in the assay on Fusarium solani [4] is 35%; with Aspergillus flavus it was 30%; with Nakaseomyces glabratus [6] it was 55%; in the assay with Candida albicans [7], 35%.
Take `Cc1noc(NS(=O)(=O)c2ccc(/N=C/c3c[nH]c4ccccc34)cc2)c1C`: the zone of inhibition at 1000 µg/mL in the assay with Escherichia coli [1] came to 23 mm; in the assay on Shigella flexneri [2], 19 mm; in the assay with Salmonella enterica [5], 20 mm; with Staphylococcus aureus, 20 mm; in the assay on Pseudomonas aeruginosa it was 19 mm; with Bacillus subtilis [9], 17 mm. Also, the growth inhibition at 200 µg/mL was determined as 65% with Fusarium solani [4], 55% in the assay on Aspergillus flavus, 55% in the assay on Nakaseomyces glabratus [6] and 45% in the assay with Candida albicans [7].

By MIC is commonly meant the lowest concentration that inhibits growth of the organism.
